In the library only some 2.9% were active in any assay of this set; here they are far more common.
EBNA-1 inh: blocks EBNA-1 binding to DNA | EBNA-1 DNA binding, fluorescence polarization | inhibition, % at 14.8 µM | 0.34% of 300,000 active | AID 1950; in the data active = inhibition above about 28%
ZTA DNA inh: counter-screen for EBNA-1 inhibitors: inhibitors of Epstein-Barr virus ZTA | ZTA-DNA binding, fluorescence polarization | 0.15% of 320,000 active | inhibition, % at 11 µM | P03206; in the data active = inhibition above about 33%
Apaf1 inhib: human Apaf-1 inhibition | O14727 | reconstituted apoptosome caspase-3 activity, DEVD-Rh110 fluorescence | inhibition, % at 20 µM | 0.71% of 330,000 active | AID 489030; active = inhibition of at least 40% at 20 µM;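 also: plate controls were DMSO wells for no effect and DEVD-CHO caspase inhibitor wells for full effect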
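System: Apoptosome proteins | Medium: Hepes pH 7.5 with detergent and BSA | Also added: Cytochrome c trigger plus (Z-DEVD)2-Rh110 caspase-3 substrate | Incubation: 30 min compound preincubation, 50 min activation, room temperature | Detection: Rhodamine 110 fluorescence at Ex 480/Em 540 nm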
PfM18AAP inh-1: blocks P. falciparum M18 aspartyl aminopeptidase. recombinant PfM18AAP, H-Glu-NHMec fluorogenic cleavage. inhibition, % at 7.35 µM. 1.2% of 290,000 active;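 active = inhibition above the campaign mean inhibition over all tested compounds plus 3 SD, cut at about 28% in these data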;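 also: 0% = plate median of test compound wells and 100% = 2 mM ZnCl2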
UBC13 inh: inhibitors of human UBC13 polyubiquitin chain formation; inhibition, % at 20 µM; TR-FRET; 0.47% of 330,000 active; P61088; AID 485273; in the data active = inhibition above about 45%, passing the limit was not always enough
Target sequence (P61088 whole entry, looked up): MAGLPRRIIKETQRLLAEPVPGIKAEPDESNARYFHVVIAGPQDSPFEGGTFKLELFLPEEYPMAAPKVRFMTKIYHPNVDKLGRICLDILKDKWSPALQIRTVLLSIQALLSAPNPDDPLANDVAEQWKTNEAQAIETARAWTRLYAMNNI
PfGluPho inh: PfG6PD (Plasmodium falciparum) enzyme inhibition; PfGluPho enzyme, NADPH resazurin-diaphorase fluorescence; 0.78% of 350,000 active; AID 504690; inhibition, % at 20 µM;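 active = inhibition reaching at least a set limit at 20 µM in the primary screen, cut at about 59% in these data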;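 also: 0% = DMSO wells with substrate and 100% = DMSO wells lacking glucose-6-phosphate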
PfM18AAP inh-2: PfM18AAP inhibition, confirmation. recombinant PfM18AAP, H-Glu-NHMec fluorogenic cleavage. inhibition, % at 7.35 µM. AID 2170. shares compounds with PfM18AAP inh-1. 28% of 2,400 active;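 active = mean inhibition over replicate wells above the hit cutoff set for the earlier primary screen, cut at about 29% in these data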;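 also: 0% = median of test compound wells and 100% = 2 mM ZnCl2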
CTSL1 confirm: Cathepsin L (human) inhibition, confirmation; shares compounds with PfM18AAP inh-1; purified cathepsin L1, Z-Leu-Arg-MCA fluorescence; inhibition, % at 5.96 µM; 2,400 tested, under 10 active; AID 2178;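 active = average inhibition across replicates above the hit cutoff set in the earlier primary screen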;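 also: 0% = median of test compound wells and 100% = Z-Phe-Ala-diazomethylketone 1 µM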
Target sequence (P07711 whole entry, looked up): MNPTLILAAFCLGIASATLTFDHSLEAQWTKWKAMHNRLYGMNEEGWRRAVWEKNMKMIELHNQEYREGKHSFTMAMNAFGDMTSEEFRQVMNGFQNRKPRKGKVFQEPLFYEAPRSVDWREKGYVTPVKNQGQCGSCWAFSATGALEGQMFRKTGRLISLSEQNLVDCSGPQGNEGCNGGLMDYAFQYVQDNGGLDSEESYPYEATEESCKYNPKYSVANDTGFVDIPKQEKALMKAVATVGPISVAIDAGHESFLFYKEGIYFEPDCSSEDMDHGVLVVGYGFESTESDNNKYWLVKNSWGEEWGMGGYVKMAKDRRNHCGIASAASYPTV
* marks the source's active call; other numbers are inactive results.

Screening O=C(O)CCCC(=O)Nc1ccccc1SCCS(=O)(=O)c1ccc(Cl)cc1 returned PfM18AAP inh-1 35.1*, PfGluPho inh 6.1, PfM18AAP inh-2 -20.8 and CTSL1 confirm 1.3.
Nc1nncn1C(=O)CCCOc1ccc(Cl)cc1Cl was read as EBNA-1 inh 0.7, ZTA DNA inh -8.3, Apaf1 inhib -1.4, PfM18AAP inh-1 47.0*, UBC13 inh 1.8, PfGluPho inh -7.0, PfM18AAP inh-2 62.8* and CTSL1 confirm 4.3.
CCOc1ccc(OCC)c(NC(=O)CN2CCN(CC(=O)NC(C)C)CC2)c1 was read as EBNA-1 inh -2.9, ZTA DNA inh 1.6, Apaf1 inhib 1.7, PfM18AAP inh-1 -6.1, UBC13 inh -5.4 and PfGluPho inh -11.6.
For O=C(Nc1ccon1)c1ccc(F)c(S(=O)(=O)N2CCCCC2)c1 the results were EBNA-1 inh 7.0, ZTA DNA inh -2.3, Apaf1 inhib 3.6, PfM18AAP inh-1 3.8, UBC13 inh -4.8 and PfGluPho inh -13.1.
For O=C(Nc1ccc(C(=O)O)cc1)/C(=C\c1ccco1)NC(=O)c1ccco1 the results were EBNA-1 inh -12.8, ZTA DNA inh -29.1, Apaf1 inhib 0.4, PfM18AAP inh-1 32.3*, UBC13 inh -4.6, PfGluPho inh 11.4, PfM18AAP inh-2 -43.9 and CTSL1 confirm 1.4.
For O=C(CSc1nc2ccccc2s1)Nn1cnnc1 the results were EBNA-1 inh -6.6, ZTA DNA inh 0.5, Apaf1 inhib -2.5, PfM18AAP inh-1 69.2*, UBC13 inh 1.1, PfGluPho inh -15.9, PfM18AAP inh-2 57.0* and CTSL1 confirm 2.6.
For Cc1ccc(NC(=O)CSc2nnc(-c3ccco3)c(-c3ccco3)n2)cc1 the results were EBNA-1 inh -4.6, ZTA DNA inh -2.2, Apaf1 inhib 36.9, PfM18AAP inh-1 -2.2, UBC13 inh -1.7 and PfGluPho inh 45.8.
COc1cc(C2c3cc4c(cc3OC(NCc3ccccc3)C2C)OCO4)cc(OC)c1OC (stereo unspecified) was read as PfGluPho inh 6.3.
COc1ccc(C(=O)/C=C2/Sc3cc4c(cc3N2C)OCO4)cc1 was read as EBNA-1 inh 5.2, ZTA DNA inh 23.9, Apaf1 inhib -4.0, PfM18AAP inh-1 39.7*, UBC13 inh -0.1, PfGluPho inh 31.0, PfM18AAP inh-2 -44.8 and CTSL1 confirm 1.5.
For Cc1ccc(NC(=S)C2=C(O)c3sccc3N(C)S2(=O)=O)cc1 the results were EBNA-1 inh -4.6, ZTA DNA inh 0.1, Apaf1 inhib 7.8, PfM18AAP inh-1 48.9*, UBC13 inh 6.6, PfGluPho inh -24.5, PfM18AAP inh-2 -32.3 and CTSL1 confirm 4.5.
`CCN1CCN(CCCNC(=O)c2ccc3c(c2)N(Cc2ccccc2)CCS3)CC1` gave EBNA-1 inh -9.8, ZTA DNA inh -3.5, Apaf1 inhib 7.6, PfM18AAP inh-1 4.1, UBC13 inh 26.5 and PfGluPho inh -7.6.
N#CC1=C(N)Oc2cc(N)ccc2C1c1cccc(F)c1 (stereo unspecified) was read as EBNA-1 inh -2.8, ZTA DNA inh -5.1, Apaf1 inhib -4.2, PfM18AAP inh-1 -0.9, UBC13 inh -5.8 and PfGluPho inh -14.1.
CCC(CC)c1nnc(NC(=O)C2CC(=O)N(CCc3ccc(F)cc3)C2)s1 (stereo unspecified) was read as EBNA-1 inh 0.2, ZTA DNA inh -19.6, Apaf1 inhib 7.1, PfM18AAP inh-1 34.7*, UBC13 inh -8.7, PfGluPho inh 36.5, PfM18AAP inh-2 -41.2 and CTSL1 confirm -3.0.
For CSc1ccc(C(=S)N2CCN(C)CC2)cc1 the results were EBNA-1 inh 0.3, ZTA DNA inh 13.4, Apaf1 inhib -25.8, PfM18AAP inh-1 -0.9, UBC13 inh -3.7 and PfGluPho inh 49.5.
For COc1ccc(NC(=O)Cn2cnc3sc(C)c(S(=O)(=O)N4CCN(C)CC4)c3c2=O)cc1OC the results were EBNA-1 inh -14.2, ZTA DNA inh 3.1, Apaf1 inhib 3.2, PfM18AAP inh-1 -12.7, UBC13 inh 4.5 and PfGluPho inh -1.9.
Screening c1ccc2c(c1)NCC1CCCN21 (stereo unspecified) returned EBNA-1 inh -17.9, ZTA DNA inh -5.5, Apaf1 inhib 11.8, PfM18AAP inh-1 37.4*, UBC13 inh -4.2, PfGluPho inh 54.4, PfM18AAP inh-2 -69.7 and CTSL1 confirm -3.6.
`Oc1c(C=C2N=c3ccccc3=N2)sc(=S)n1-c1ccc2ccccc2c1` gave EBNA-1 inh -9.5, ZTA DNA inh -6.8, Apaf1 inhib -11.8, PfM18AAP inh-1 7.0, UBC13 inh -26.3 and PfGluPho inh -0.1.
For O=c1oc2c(-c3ccc([N+](=O)[O-])cc3)cc(O)cc2s1 the results were EBNA-1 inh -9.9, ZTA DNA inh -0.1, Apaf1 inhib 5.9, PfM18AAP inh-1 32.7*, UBC13 inh -9.6, PfGluPho inh 32.4, PfM18AAP inh-2 -10.5 and CTSL1 confirm -1.7.
For Cc1cc(N/N=C/c2ccccc2O)nc(-c2ccccc2O)n1 the results were EBNA-1 inh 1.6, ZTA DNA inh 15.6, Apaf1 inhib 5.5, PfM18AAP inh-1 41.9*, UBC13 inh 4.5, PfGluPho inh 17.7, PfM18AAP inh-2 39.6* and CTSL1 confirm 8.6.
Screening CCC(C)NC(=O)Cn1nc(Cc2ccncc2)c2ccccc2c1=O (stereo unspecified) returned EBNA-1 inh 4.0, ZTA DNA inh 2.4, Apaf1 inhib 11.1, PfM18AAP inh-1 -5.3, UBC13 inh 0.1 and PfGluPho inh -9.8.
`CC(C)(C)OC(=O)N1CCC(C(=O)Nc2cccc(C(=O)NC3CC3)c2)CC1` gave PfGluPho inh -1.0.
O=[N+]([O-])c1ccc(C=NN2CCOCC2)s1 was read as PfGluPho inh -12.3.
`CC1(C)SC2c3ccccc3C(=O)N2[C@@H]1C(=O)O` (stereo partly specified) gave EBNA-1 inh 4.1, ZTA DNA inh -0.7, Apaf1 inhib -4.8, PfM18AAP inh-1 1.2, UBC13 inh 2.2 and PfGluPho inh -3.4.
`C=CCc1c(C)nc(-c2ccccc2)nc1N/N=C(\C)c1ccccc1` gave EBNA-1 inh -5.0, ZTA DNA inh -6.9, Apaf1 inhib 26.4, PfM18AAP inh-1 37.1*, UBC13 inh -1.7, PfGluPho inh 13.9, PfM18AAP inh-2 -27.4 and CTSL1 confirm -0.2.
For COC(=O)c1ccccc1S(=O)(=O)N1CCn2cccc2C1C (stereo unspecified) the results were EBNA-1 inh -5.7, ZTA DNA inh 6.2, Apaf1 inhib -3.7, PfM18AAP inh-1 -2.3, UBC13 inh 2.3 and PfGluPho inh 11.1.

Screening data (PubChem BioAssay)
